In ChEMBL document CHEMBL1132148, “Synthesis and biological activity of (hydroxymethyl)- and (diethylaminomethyl)benzopsoralens” (J Med Chem, 1999):
The source made the active and inactive calls. The calls are words filed in the database; no cut-off is given here.

How the values were obtained:
[1] = The IC50-dark is the drug concentration necessary to induce a 50% inhibition of DNA synthesis by incubation at the ground state by keeping mammalian cells in the dark.; assay type: functional
How it was run: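 Ehrlich cells (Lettré strain) in PBS received compound at room temperature without irradiation, with final DMSO ≤0.5%. They were then held 30 min at 37 °C in the dark with 40 kBq·mL-1 [3H]thymidine. DNA-incorporated radioactivity is expressed as % of untreated controls, and IC50 is the concentration giving 50% inhibition.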

[2] = The IC50-UVA is the dose of UVA light which in the presence of fixed drug concentration (20 uM) is necessary to induce a 50% inhibition of DNA synthesis by incubation at the ground state by keeping mammalian cells in the dark.; assay type: functional
How it was run: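 Ehrlich cells (Lettré strain) at 2 × 10^7 cells·mL-1 in PBS were irradiated with increasing UVA doses in the presence of 20 μM compound, with final DMSO ≤0.5%. Then 10^6 cells were labelled with 40 kBq·mL-1 [3H]thymidine for 30 min at 37 °C. Incorporation is given as % of untreated control, and IC50-UVA is the UVA dose (kJ·m-2) giving 50% inhibition.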

[3] = The IC50-UVA is the dose of UVA light which in the presence of fixed drug concentration (20 uM) is necessary to induce a 50% inhibition of clonal growth by incubation at the ground state by keeping mammalian cells in the dark; assay type: functional
How it was run: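 HeLa cells were grown in F-12 Ham with 5% FCS at 37 °C under 5% CO2, seeded at 1.5–2 × 10^5 and given 20 μM compound after 24 h. Cells had 15 min of dark uptake, then increasing UVA doses. Afterwards 200 cells were replated in 10% FCS medium for 7 days and colonies of ≥50 cells were counted. Clonal efficiency is colonies over cells seeded. IC50-UVA is the UVA dose giving 50% inhibition.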

[4] = species on record: Cavia porcellus; assay: Phototoxicity on guinea pig skin was calculated at concentration of 30 uM.cm-2 and UVA light dose 20 kJ.me-2.-- indicates no erythemia.; assay type: functional, organism-based
How it was run: (§1)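 Depilated albino guinea pigs (outbred Dunkin-Hartley) received test compounds topically as 4.5 mM methanol solutions and were then exposed to UVA. The read-out was erythema scoring.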

[5] = The IC50-dark is the drug concentration necessary to induce a 50% inhibition of clonal growth by incubation at the ground state by keeping mammalian cells in the dark.; assay type: functional
How it was run: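 HeLa cells seeded at 1.5–2 × 10^5 were exposed after 24 h to compound in serum-containing growth medium for 3 h at 37 °C under 5% CO2, in the dark and without UVA. Controls had 0.5% DMSO. Afterwards 200 cells were replated and grown 7 days, and colonies of ≥50 cells were counted. IC50 is the concentration halving clonal efficiency.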

[6] = species on record: Cavia porcellus; assay: Phototoxicity on guinea pig skin was calculated at concentration of 4 uM.cm-2 and UVA light dose 5 kJ.me-2.+-- barely erythemia; assay type: functional, organism-based; how it was run: as §1
[7] = species on record: Cavia porcellus; assay: Phototoxicity on guinea pig skin was calculated at concentration of 2 uM.cm-2 and UVA light dose 5 kJ.me-2.-- indicates no erythemia; assay type: functional, organism-based; how it was run: as §1
[8] = species on record: Cavia porcellus; assay: Phototoxicity on guinea pig skin was calculated at concentration of 30 uM.cm-2 and UVA light dose 5 kJ.me-2. ++++ medium erythemia; assay type: functional, organism-based; conditions: in the assay text read “strong erythema with edema” for “medium erythemia”; how it was run: as §1

Question: Which results are given for `CCN(CC)Cc1c2oc(=O)ccc2cc2c1oc1ccccc12`?
Answer: IC50 [1]: 10.7 µM; IC50 [2]: 9.3 kJ m**-2; IC50 [3]: 0.65 kJ m**-2; Intensity of erythemia [4]: no erythemia; IC50 [5]: 10.7 µM

Question: Which IC50 [1] does the source give for `CCN(CC)Cc1ccc2c(c1)oc1cc3oc(=O)cc(C)c3cc12` here?
Answer: > 30 µM

Question: What about the IC50 [2] of the same compound?
Answer: 2.22 kJ m**-2

Question: What about the IC50 [3] of the same compound?
Answer: 1.83 kJ m**-2

Question: And the Intensity of erythemia [4]?
Answer: no erythemia

Question: What about the IC50 [5] of the same compound?
Answer: > 30 µM

Question: What does the source list for `CCN(CC)Cc1cc2cc3c(cc2oc1=O)oc1ccccc13`?
Answer: IC50 [1]: > 30 µM; IC50 [2]: > 30 kJ m**-2; IC50 [3]: > 30 kJ m**-2; Intensity of erythemia [4]: no erythemia; IC50 [5]: > 30 µM

Question: What does the source list for `O=c1oc2cc3oc4ccccc4c3cc2cc1CO`?
Answer: IC50 [1]: > 30 µM; IC50 [2]: 16.8 kJ m**-2; IC50 [3]: 1.06 kJ m**-2; Intensity of erythemia [4]: no erythemia; IC50 [5]: > 30 µM

Question: Which IC50 [1] does the source give for `O=c1cc(CO)c2cc3c(cc2o1)oc1ccccc13` here?
Answer: 0.94 µM

Question: What about the IC50 [2] of the same compound?
Answer: 0.67 kJ m**-2

Question: What about the IC50 [3] of the same compound?
Answer: 0.11 kJ m**-2

Question: And the Intensity of erythemia [4]?
Answer: no erythemia

Question: What about the IC50 [5] of the same compound?
Answer: 3.8 µM

Question: What does the source list for `O=c1ccc2cc3c(oc4ccccc43)c(CO)c2o1`?
Answer: IC50 [1]: 3 µM; IC50 [2]: 0.97 kJ m**-2; IC50 [3]: 0.19 kJ m**-2; Intensity of erythemia [4]: no erythemia; IC50 [5]: 6.8 µM

Question: Which IC50 [1] does the source give for `Cc1cc(=O)oc2cc3oc4cc(CO)ccc4c3cc12` here?
Answer: > 30 µM

Question: What about the IC50 [2] of the same compound?
Answer: 0.48 kJ m**-2

Question: What about the IC50 [3] of the same compound?
Answer: 0.16 kJ m**-2

Question: What about the Intensity of erythemia [4] of the same compound?
Answer: no erythemia

Question: What about the IC50 [5] of the same compound?
Answer: > 30 µM

Question: Which results are given for `O=c1ccc2c(CO)c3c(cc2o1)oc1ccccc13`?
Answer: IC50 [1]: 10.9 µM; IC50 [2]: 8.3 kJ m**-2; IC50 [3]: 0.23 kJ m**-2; Intensity of erythemia [4]: no erythemia; IC50 [5]: 25 µM

Question: For `COc1c2occc2cc2ccc(=O)oc12` [METHOXSALEN], which IC50 [1] is on record?
Answer: > 30 µM

Question: And the IC50 [2]?
Answer: 3.59 kJ m**-2

Question: What about the IC50 [3] of the same compound?
Answer: 1.23 kJ m**-2

Question: And the Intensity of erythemia [6]?
Answer: Partially active

Question: What about the IC50 [5] of the same compound?
Answer: > 30 µM

Question: And the Intensity of erythemia [7]?
Answer: inactive

Question: And the Intensity of erythemia [8]?
Answer: Active

Question: With `CCN(CC)Cc1c2ccc(=O)oc2cc2oc3ccccc3c12` as the compound, how does the IC50 [1] read?
Answer: > 30 µM

Question: What about the IC50 [2] of the same compound?
Answer: > 30 kJ m**-2

Question: And the IC50 [3]?
Answer: > 30 kJ m**-2

Question: What about the Intensity of erythemia [4] of the same compound?
Answer: no erythemia

Question: And the IC50 [5]?
Answer: > 30 µM
